In brackets after ≈: the same amount, converted by molar mass.
system: Vaccinia virus; test: In vitro minimum inhibitory concentration to inhibit VV-induced cytopathogenicity in PRK cells by 50%; type: functional; details: Orthopoxvirus vaccinia
Summary of the method: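 Antiviral read-out was virus-induced cytopathogenicity in primary rabbit kidney (PRK) cell cultures. The value is the compound concentration needed to reduce cytopathogenicity by 50%.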

First: Cn1c(N)nc2c(ncn2COCCO)c1=O
Second: Nc1nc2c(ncn2COCCO)c(=O)[nH]1 [ACYCLOVIR]
The MIC of the first is higher: > 400 µg/mL for the first, 150 µg/mL (≈ 666 µM) for the second.

`Cc1cn2c([O-])c3c(nc2n1)[n+](COCCO)cn3C` and `Cn1c[n+](COCCO)c2nc(N)nc([O-])c21.O=S(=O)(O)O` cannot be ordered by MIC: > 400 µg/mL for the first, > 400 µg/mL for the second.

`Cc1cn2c(=O)c3ncn(COCCO)c3nc2n1C` and `Cc1cn2c(O)c3ncn(COCCO)c3nc2n1` cannot be ordered by MIC: > 400 µg/mL for the first, > 400 µg/mL for the second.

In the case of `CNc1nc(O)c2ncn(COCCO)c2n1`, the MIC is reported as > 400 µg/mL.

Source: ChEMBL document CHEMBL1124149 (1988)
